PubChem BioAssay
Active and inactive are the calls of the source.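 Rule for the calls, unless noted: active = viability at or under a set limit in both replicates, limit being median viability minus 3 SD (cut at about 48% in these data, passing the limit was not always enough); inconclusive = at or under the limit in just one replicate; inactive = at or above the limit in both replicates.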

Experiments:
[1] = reducers of endogenous Her2 protein level, primary screen, SKBR3 breast tumor cells, AlphaScreen, ATP viability (AID 461;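 active = Her2 level under about 52% in both replicate screens, with viability over 70% of control, limit read from the data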;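 for Her2 level: lower value means less Her2 protein in the cells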;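 for viability: percent of carrier control wells set as 100% viability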); settings: 18-24 h, measured here: SKBR3 viability, ATP luminescence, at 10 µM
[2] = biological target: Receptor tyrosine-protein kinase erbB-2 (Homo sapiens) (UniProt P04626); assay: as above; settings: 18-24 h, at 10 µM, stronger effect = lower value
Receptor tyrosine-protein kinase erbB-2 (Homo sapiens), sequence (P04626 whole entry, looked up): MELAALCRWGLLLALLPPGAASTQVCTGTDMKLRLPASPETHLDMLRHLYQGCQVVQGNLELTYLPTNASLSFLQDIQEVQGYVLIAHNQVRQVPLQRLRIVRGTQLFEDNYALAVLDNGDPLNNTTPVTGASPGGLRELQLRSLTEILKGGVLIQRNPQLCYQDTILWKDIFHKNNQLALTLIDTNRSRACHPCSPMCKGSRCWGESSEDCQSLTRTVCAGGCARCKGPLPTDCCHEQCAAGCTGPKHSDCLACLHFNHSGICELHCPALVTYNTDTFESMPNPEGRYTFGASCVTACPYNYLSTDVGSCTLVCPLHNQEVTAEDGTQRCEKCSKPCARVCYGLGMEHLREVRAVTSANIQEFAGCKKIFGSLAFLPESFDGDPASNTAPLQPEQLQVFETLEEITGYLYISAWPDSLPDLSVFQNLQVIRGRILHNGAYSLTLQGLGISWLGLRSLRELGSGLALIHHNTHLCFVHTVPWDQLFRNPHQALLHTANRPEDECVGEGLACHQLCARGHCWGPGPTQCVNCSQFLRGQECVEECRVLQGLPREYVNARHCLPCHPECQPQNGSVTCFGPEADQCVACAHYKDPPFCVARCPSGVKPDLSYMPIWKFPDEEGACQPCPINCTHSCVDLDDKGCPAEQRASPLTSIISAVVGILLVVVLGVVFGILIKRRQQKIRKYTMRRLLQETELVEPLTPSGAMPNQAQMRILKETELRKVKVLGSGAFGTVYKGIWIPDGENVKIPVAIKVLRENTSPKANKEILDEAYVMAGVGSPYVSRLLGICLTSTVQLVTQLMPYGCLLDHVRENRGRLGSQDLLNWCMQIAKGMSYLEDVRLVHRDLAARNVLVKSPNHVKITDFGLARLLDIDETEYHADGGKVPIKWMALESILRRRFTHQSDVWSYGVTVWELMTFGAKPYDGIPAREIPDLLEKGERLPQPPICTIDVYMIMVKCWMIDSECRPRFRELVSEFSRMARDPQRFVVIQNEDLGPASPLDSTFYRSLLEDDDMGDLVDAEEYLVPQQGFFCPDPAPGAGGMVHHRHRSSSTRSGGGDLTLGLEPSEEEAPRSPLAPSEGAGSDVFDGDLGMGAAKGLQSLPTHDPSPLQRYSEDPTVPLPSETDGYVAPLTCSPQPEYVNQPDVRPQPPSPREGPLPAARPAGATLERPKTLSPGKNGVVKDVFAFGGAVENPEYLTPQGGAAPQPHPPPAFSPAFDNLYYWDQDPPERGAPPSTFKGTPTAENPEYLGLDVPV

[3] = SK-BR-3 cell growth inhibitors, pilot screen, 24 h, human (AID 572;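 active = viability at or below 10% of carrier control in both of two separate runs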;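 note: compound exposure lasted between 18 and 24 h rather than exactly 24 h; 100% = carrier-treated control wells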); settings: SK-BR-3 viability, CellTiter-Glo luminescence, at 10 µM, stronger effect = lower value
[4] = HUVEC growth inhibition – cell-based, human, primary screen (AID 575;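 active = viability at or below 30% in both replicate assays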;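 note: 100% = median of untreated cell wells with 0.1% DMSO on each plate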); settings: HUVEC proliferation, CellTiter-Glo luminescence, 72 h; at 10 µM; stronger effect = lower value
How it was run: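 Timing: 72 h treatment at 37 °C; material: HUVEC primary cells; technique: CellTiter-Glo luminescence measuring cellular ATP; controls: vehicle and MePR control wells; measure: percent of median DMSO-control luminescence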

[5] = growth inhibitors of H69AR lung tumor, primary screen, human, duplicate replicates (AID 580); settings: H69AR lung tumor cells viability, ATP luminescence, 72 h; at 10 µM; stronger effect = lower value;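 note: 100% = mean luminescence of untreated wells and 0% = no signal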
[6] = reversal of MRP1-mediated doxorubicin resistance, pilot screen, H69AR cells, doxorubicin co-treatment (AID 601;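 active = viability loss from added drug above about 55%, and viability with drug at most 40%, in both replicates, limit read from the data, passing the limit was not always enough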); settings: CellTiter-Glo, 72 h, at 10 µM; for differential viability (reversal): stronger effect = higher value
[7] = 384-well plate pilot, post-Golgi transport modulator project, inhibition of yeast transport mutant growth (AID 636; in the data active = inhibition above about 31%); settings: absorbance 615 nm, about 18 h, stronger effect = higher value
[8] = growth suppression of yeast trafficking mutant, preliminary HTS, modulators of trafficking downstream of Golgi apparatus project, 1536-format plate, OD 615 nm (AID 637; in the data active = inhibition above about 30%); settings: yeast transport mutant growth, absorbance 615 nm, 18 h; stronger effect = higher value
[9] = H69AR cells + 2 uM doxorubicin, measured here: viability with 2 uM doxorubicin, stronger effect = lower value
[10] = H69AR cells, compound alone cytotoxicity

CCOC(=O)c1cccc(NC(=O)CSc2nnc(-c3cccnc3)n2CC)c1
viability [1]: 88.5% | Her2 level [2]: 95% (inactive) | viability [3]: 88.5% (inactive) | viability [4]: 101% (inactive) | viability [5]: 109% (inactive) | differential viability (reversal) ([6]; H69AR cells + 2 uM doxorubicin): 13.3% (inactive) | viability [6, 9]: 95.2% | viability [6, 10]: 109% | inhibition [7]: -4.67% (inactive) | inhibition [8]: 0% (inactive)

CCN(CC)S(=O)(=O)N1CCC(C(=O)NCC2COc3ccccc3O2)CC1 (stereo not given)
viability [1]: 94% | Her2 level [2]: 114% (inactive) | viability [3]: 94% (inactive) | viability [4]: 109% (inactive) | viability [5]: 97.3% (inactive) | differential viability (reversal) ([6]; H69AR cells + 2 uM doxorubicin): -9.32% (inactive) | viability [6, 9]: 107% | viability [6, 10]: 97.3% | inhibition [7]: -0.79% (inactive) | inhibition [8]: 3.65% (inactive)

CCc1nnc(NC(=O)c2cccc(C(=O)Nc3nnc(CC)s3)n2)s1
viability [1]: 53.5% | Her2 level [2]: 72% (inactive) | viability [3]: 53.5% (inactive) | viability [4]: 3.29% (active) | viability [5]: 8.87% (active) | differential viability (reversal) ([6]; H69AR cells + 2 uM doxorubicin): 1.33% (inactive) | viability [6, 9]: 7.54% | viability [6, 10]: 8.87% | inhibition [7]: 83.5% (active) | inhibition [8]: 73% (active)

CCOC(=O)N1CCN(c2cc(=O)n(-c3ccc(OCC)cc3)c(=O)[nH]2)CC1
viability [1]: 106% | Her2 level [2]: 100% (inactive) | viability [3]: 106% (inactive) | viability [4]: 104% (inactive) | viability [5]: 97.5% (inactive) | differential viability (reversal) ([6]; H69AR cells + 2 uM doxorubicin): 6.84% (inactive) | viability [6, 9]: 90.7% | viability [6, 10]: 97.5% | inhibition [7]: -4.93% (inactive) | inhibition [8]: -1.97% (inactive)

O=C(NCc1cccs1)C1CC(=O)N(c2ccccc2)C1 (stereo not given)
viability [1]: 96.5% | Her2 level [2]: 105% (inactive) | viability [3]: 96.5% (inactive) | viability [4]: 123% (inactive) | viability [5]: 111% (inactive) | differential viability (reversal) ([6]; H69AR cells + 2 uM doxorubicin): 9.26% (inactive) | viability [6, 9]: 101% | viability [6, 10]: 111% | inhibition [7]: -0.13% (inactive) | inhibition [8]: -2.3% (inactive)

N#Cc1c(N2C(=O)C3C4C=CC(C4)C3C2=O)sc2c1CCC2 (stereo not given)
viability [1]: 91.5% | Her2 level [2]: 86.5% (inactive) | viability [3]: 91.5% (inactive) | viability [4]: 91% (inactive) | viability [5]: 90.3% (inactive) | differential viability (reversal) ([6]; H69AR cells + 2 uM doxorubicin): -10.1% (inactive) | viability [6, 9]: 100% | viability [6, 10]: 90.3% | inhibition [7]: -5.07% (inactive) | inhibition [8]: -2.62% (inactive)

COc1ccc(Cn2nnnc2C(c2ccccc2OC)N2CCC(C(N)=O)CC2)cc1 (stereo not given)
viability [1]: 100% | Her2 level [2]: 91% (inactive) | viability [3]: 100% (inactive) | viability [4]: 105% (inactive) | viability [5]: 85.4% (inactive) | differential viability (reversal) ([6]; H69AR cells + 2 uM doxorubicin): 1.34% (inactive) | viability [6, 9]: 84% | viability [6, 10]: 85.4% | inhibition [7]: -5.73% (inactive) | inhibition [8]: 8.52% (inactive)

CC(=O)c1ccc(OCC(O)CN2CC(C)OC(C)C2)cc1 (stereo not given)
viability [1]: 108% | Her2 level [2]: 80.5% (inactive) | viability [3]: 108% (inactive) | viability [4]: 99.7% (inactive) | viability [5]: 105% (inactive) | differential viability (reversal) ([6]; H69AR cells + 2 uM doxorubicin): 14% (inactive) | viability [6, 9]: 91.3% | viability [6, 10]: 105% | inhibition [7]: -5.19% (inactive) | inhibition [8]: 4.13% (inactive)

O=C(c1cc2ccccc2oc1=O)N1CCSC1c1ccco1 (stereo not given)
viability [1]: 100% | Her2 level [2]: 93.5% (inactive) | viability [3]: 100% (inactive) | viability [4]: 97.5% (inactive) | viability [5]: 91.5% (inactive) | differential viability (reversal) ([6]; H69AR cells + 2 uM doxorubicin): 6.19% (inactive) | viability [6, 9]: 85.3% | viability [6, 10]: 91.5% | inhibition [7]: -8.4% (inactive) | inhibition [8]: 5.74% (inactive)

Cc1ccc(OC(=O)CCc2c(C)nc3ncnn3c2C)cc1
viability [1]: 102% | Her2 level [2]: 96.5% (inactive) | viability [3]: 102% (inactive) | viability [4]: 95.9% (inactive) | viability [5]: 87.1% (inactive) | differential viability (reversal) ([6]; H69AR cells + 2 uM doxorubicin): 5.46% (inactive) | viability [6, 9]: 81.7% | viability [6, 10]: 87.1% | inhibition [7]: 3.29% (inactive) | inhibition [8]: -9.09% (inactive)

CC(C)=CCCC(C)CN(C)CCc1ccccn1 (stereo not given)
viability [1]: 79% | Her2 level [2]: 97% (inactive) | viability [3]: 79% (inactive) | viability [4]: 101% (inactive) | viability [5]: 98.6% (inactive) | differential viability (reversal) ([6]; H69AR cells + 2 uM doxorubicin): 21.2% (inactive) | viability [6, 9]: 77.3% | viability [6, 10]: 98.6% | inhibition [7]: -5.19% (inactive) | inhibition [8]: -3.61% (inactive)

O=C(NCC(c1cccnc1)N1CCOCC1)c1ccco1 (stereo not given)
viability [1]: 97% | Her2 level [2]: 71% (inactive) | viability [3]: 97% (inactive) | viability [4]: 106% (inactive) | viability [5]: 98.9% (inactive) | differential viability (reversal) ([6]; H69AR cells + 2 uM doxorubicin): 8.38% (inactive) | viability [6, 9]: 90.6% | viability [6, 10]: 98.9% | inhibition [7]: -4.87% (inactive) | inhibition [8]: 1.17% (inactive)

COCCCNS(=O)(=O)c1ccc2c(c1)CCN2C(C)=O
viability [1]: 97% | Her2 level [2]: 99% (inactive) | viability [3]: 97% (inactive) | viability [4]: 102% (inactive) | viability [5]: 87.1% (inactive) | differential viability (reversal) ([6]; H69AR cells + 2 uM doxorubicin): -17.4% (inactive) | viability [6, 9]: 105% | viability [6, 10]: 87.1% | inhibition [7]: -0.13% (inactive) | inhibition [8]: -0.32% (inactive)

COc1ccc(N(CC(=O)N2c3ccccc3CC2C)S(=O)(=O)c2c(C)noc2C)cc1 (stereo not given)
viability [1]: 88.5% | Her2 level [2]: 88.5% (inactive) | viability [3]: 88.5% (inactive) | viability [4]: 70.3% (inactive) | viability [5]: 83% (inactive) | differential viability (reversal) ([6]; H69AR cells + 2 uM doxorubicin): -16.9% (inactive) | viability [6, 9]: 99.9% | viability [6, 10]: 83% | inhibition [7]: -4.53% (inactive) | inhibition [8]: 1.97% (inactive)
